Active and inactive are the calls of the source. The rule behind the calls is not given here.
Legend:
[1] = tested on: EL4; assay: Cytotoxicity against mouse EL4 cells assessed as growth inhibition after 48 hrs by sulforhodamine B assay; format: functional, cell-based; settings: EL4, 48 h
Outline: (§1)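 Cancer lines sourced from the National Cancer Institute and run in a high-flux anticancer screen. Cells were exposed to the test compound over a range of concentrations at 37 °C for 48 h. IC50 is reported as the mean of four experiments, with thapsigargin, methotrexate and paclitaxel as positive controls.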

[2] = tested on: MCF7; assay: Cytotoxicity against human MCF7 cells assessed as growth inhibition after 48 hrs by sulforhodamine B assay; format: functional, cell-based; settings: MCF7, 48 h; outline: as §1
[3] = tested on: PC-3; assay: Cytotoxicity against human PC3 cells assessed as growth inhibition after 48 hrs by sulforhodamine B assay; format: functional, cell-based; settings: PC-3, 48 h; outline: as §1
[4] = Cytotoxicity against mouse McCoy cells assessed as growth inhibition; format: cell-based
[5] = Cytotoxicity against human MCF10A cells assessed as growth inhibition; format: cell-based; settings: MCF-10A
[6] = Cytotoxicity against mouse McCoy cells assessed as growth inhibition at 1230 uM relative to control; format: cell-based; settings: read-out: GI
[7] = Cytotoxicity against human MCF10A cells assessed as growth inhibition at 1230 uM relative to control; format: cell-based, MCF-10A; settings: read-out: GI
[8] = tested on: EL4; assay: Cytotoxicity against mouse EL4 cells up to 200 uM after 48 hrs by sulforhodamine B assay; format: functional, cell-based; outline: as §1
[9] = tested on: MCF7; assay: Cytotoxicity against human MCF7 cells up to 200 uM after 48 hrs by sulforhodamine B assay; format: functional, cell-based; outline: as §1
[10] = tested on: PC-3; assay: Cytotoxicity against human PC3 cells up to 200 uM after 48 hrs by sulforhodamine B assay; format: functional, cell-based; outline: as §1
[11] = Cytotoxicity against mouse McCoy cells up to 200 uM; format: cell-based
[12] = Cytotoxicity against human MCF10A cells up to 200 uM; format: cell-based; settings: mcf-10a

| SMILES | IC50 [1] | IC50 [2] | IC50 [3] | IC50 [4] | IC50 [5] | inhibition at 1230 µM [6] | inhibition at 1230 µM [7] | Activity [8] | Activity [9] | Activity [10] | Activity [11] | Activity [12] |
| --- | --- | --- | --- | --- | --- | --- | --- | --- | --- | --- | --- | --- |
| CC1(C)C[C@@H]2OC(=O)[C@H](Cc3ccccc3)N=C2[C@@]23C(=O)OC4OCC(=CC[C@@H]12)[C@H]43 (stereo partly specified) | 3.7 µM | 4.9 µM | 14.7 µM | > 1230 µM | > 1230 µM | 30% | 22% | – | – | – | – | – |
| CC1(C)C[C@@H]2OC(=O)[C@H](Cc3c[nH]c4ccccc34)N=C2[C@@]23C(=O)OC4OCC(=CC[C@@H]12)[C@H]43 (stereo partly specified) | 4 µM | 6.7 µM | 13.4 µM | > 1230 µM | > 1230 µM | 41% | 20% | – | – | – | – | – |
| CC(=O)O[C@H]1C(=O)[C@@]2(C)[C@H]([C@H](OC(=O)c3ccccc3)[C@]3(O)C[C@H](OC(=O)[C@H](O)[C@@H](NC(=O)c4ccccc4)c4ccccc4)C(C)=C1C3(C)C)[C@]1(OC(C)=O)CO[C@@H]1C[C@@H]2O [PACLITAXEL] | 1.7 µM | – | – | – | – | – | – | – | – | – | – | – |
| C/C=C(/C)C(=O)O[C@H]1C(C)=C2[C@H]([C@@H]1OC(=O)CCCCCCC)[C@@](C)(OC(C)=O)C[C@H](OC(=O)CCC)[C@@]1(O)[C@H]2OC(=O)[C@@]1(C)O [THAPSIGARGIN] | 1.4 µM | 2.7 µM | 2.4 µM | 2 µM | 2.4 µM | – | – | – | – | – | – | – |
| CC1(C)C[C@@H]2OC(=O)[C@@H](Cc3ccccc3)N=C2[C@@]23C(=O)OC4OCC(=CC[C@@H]12)[C@H]43 (stereo partly specified) | – | – | – | – | – | – | – | inactive | inactive | inactive | Non-toxic | Non-toxic |
| CN(Cc1cnc2nc(N)nc(N)c2n1)c1ccc(C(=O)N[C@@H](CCC(=O)O)C(=O)O)cc1 [METHOTREXATE] | 5.1 µM | – | – | – | – | – | – | – | – | – | – | – |

From ChEMBL document CHEMBL3580602, “Iminolactones from Schizophyllum commune” (J Nat Prod, 2015)
